Here are results for four compounds from ChEMBL document CHEMBL1124309, “Toward the synthesis of isozyme-specific enzyme inhibitors. Potent inhibitors of rat methionine adenosyltransferases. Effect of one-atom elongation of the ribose-P alpha bridge in two covalent adducts of L-methionine and beta,gamma-imido-ATP” (J Med Chem, 1988).

Assay [1] addresses T1, S-adenosylmethionine synthetase (MAT 1 and MAT 2) (Rattus norvegicus, UniProt P13444+P18298). The assay is described as follows: Inhibition constant of ATP varied compound was measured on MT variant methionine adenosyltransferase in rat ascitic hepatoma cells. The class given is cell-based. The method, boiled down:
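M-T variant; MgATP varied at six to eight levels, (0.5-4.0)×KM, with L-[methyl-14C]methionine fixed at 120 μM; two inhibitor levels plus uninhibited control. Duplicate 10-min incubations at 37 °C in pH 8.2 Tris/KCl/MgCl2/DTT. Stopped with HClO4-methionine; labelled product bound to phosphocellulose discs, scintillation counted; no-ATP blanks. Ki by replotting double-reciprocal slopes/intercepts.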

Assay [2] addresses T1, S-adenosylmethionine synthetase (MAT 1 and MAT 2). In words: Inhibition constant of Met varied compound was measured on M-2 variant methionine adenosyltransferase in rat kidney. The method, boiled down: (§1)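 L-[methyl-14C]methionine varied at six to eight levels, (0.5-4.0)×KM, with MgATP fixed at 2 mM for both M-2 and M-T; two inhibitor levels plus control. Incubations run in duplicate for 10 min at 37 °C, pH 8.2 Tris buffer with KCl, MgCl2 and DTT. Product on phosphocellulose discs counted by scintillation; no-ATP blanks. Ki from replots of double-reciprocal slopes/intercepts.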

Assay [3] has the same target. In words: Inhibition constant of ATP varied compound was measured on M-2 variate methionine adenosyltransferase in rat kidney. The essentials: (§2)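 Rat M-2 enzyme; MgATP varied at six to eight levels, (0.5-4.0)×KM, with L-[methyl-14C]methionine fixed at 60 μM; two inhibitor levels plus no-inhibitor control. 10 min, 37 °C, pH 8.2 Tris/KCl/MgCl2/DTT buffer, duplicates. Acid-stopped; product on phosphocellulose discs counted by scintillation; no-ATP blanks. Ki from slope/intercept replots of double-reciprocal plots.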

The target is the same in assay [4]. The assay is described as follows: Inhibition constant of Met varied compound was measured on MT variant methionine adenosyltransferase in rat ascitic hepatoma cells. The class given is cell-based. The method, boiled down:
as §1

For assay [5] the target is unchanged. In words: Inhibition constant of ATP varied compound was measured on M-2 variate Methionine adenosyltransferase in rat kidney. The method, boiled down: as §2
Assay [6] has the same target. The assay is described as follows: Inhibition constant of Met varied compound was measured on M-2 variant Methionine adenosyltransferase in rat kidney. The essentials: as §1

The Ki is the dissociation constant of the complex between target and ligand, obtained from inhibition or displacement. Read a high Ki as a looser hold on the target.

In the case of `Nc1ncnc2c1ncn2[C@@H]1O[C@H]([C@@H](CNP(=O)(O)OP(=O)(O)OP(=O)(O)O)SCCC(N)C(=O)O)[C@@H](O)[C@H]1O` (stereo partly specified), the inhibition constant (Ki) in assay [1] is 270 nM; in assay [2] it was 3000 nM; in assay [3], 360 nM; in assay [4], 2300 nM.
`Nc1ncnc2c1ncn2[C@@H]1O[C@H]([C@H](CSCCC(N)C(=O)O)OP(=O)(O)OP(=O)(O)NP(=O)(O)O)[C@@H](O)[C@H]1O` (stereo partly specified): the Ki stood at 130 nM in assay [5], 210 nM in assay [1], 650 nM in assay [6] and 670 nM in assay [4].
As for `Nc1ncnc2c1ncn2[C@@H]1O[C@H](C(CCOP(=O)(O)OP(=O)(O)NP(=O)(O)O)SCCC(N)C(=O)O)[C@@H](O)[C@H]1O` (stereo partly specified), the Ki was determined as 810 nM in assay [1], 2100 nM in assay [2], 440 nM in assay [3] and 1500 nM in assay [4].
On the same counts, the results for `Nc1ncnc2c1ncn2[C@@H]1O[C@H](CC(CSCC[C@H](N)C(=O)O)OP(=O)(O)OP(=O)(O)NP(=O)(O)O)[C@@H](O)[C@H]1O` (stereo partly specified) are 630 nM, 2200 nM, 390 nM and 2700 nM.
